The subject of one experiment is P388. Put plainly: Antineoplastic activity against mouse P388 cells. It is filed as functional. The settings on record: read-out: ED50 (the source's name).
A further experiment concerns NCI-H460. Put plainly: Antineoplastic activity against human NCI-H460 cells. Type of experiment: functional. Particulars: read-out: ED50 (the source's name).
The subject of the next experiment is KM-20L2. Put plainly: Antineoplastic activity against human KM20L2 cells. It is filed as functional. Particulars: read-out: ED50 (the source's name).
The next experiment has as its system SK-MEL-5. Put plainly: Antineoplastic activity against human SK-MEL-5 cells. Type of experiment: functional. The settings on record: read-out: ED50 (the source's name).
The subject of the next experiment is OVCAR-3. Put plainly: Antineoplastic activity against human OVCAR-3 cells. Type of experiment: functional. Particulars: read-out: ED50 (the source's name).
A further experiment deals with SF-295. Put plainly: Antineoplastic activity against human SF295 cells. Type of experiment: functional. The settings on record: read-out: ED50 (the source's name).
The next experiment relates to A498. The experiment in a line: Antineoplastic activity against human A498 cells. It is filed as functional. Particulars: read-out: ED50 (the source's name).
The next experiment deals with Candida albicans. The experiment in a line: Antimicrobial activity against Candida albicans at 64 ug/ml by broth microdilution susceptibility assay. Type of experiment: functional, organism-based. The essentials: (§1)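 Yeast panel (Candida albicans, Cryptococcus neoformans) tested by broth microdilution following the NCCLS reference method for yeasts (M27-A). MIC taken as the lowest compound concentration giving no visible growth (optically clear).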
For orientation: Broth dilution looks for growth in wells or tubes with falling amounts of substance.

The subject of the next experiment is Staphylococcus aureus. The experiment in a line: Antimicrobial activity against Staphylococcus aureus by broth microdilution susceptibility assay. It is filed as functional. The essentials:
(§2)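 Bacteria tested by broth microdilution following the NCCLS standard for aerobically growing bacteria (M7-A4). MIC read as the lowest compound concentration that blocked all visible growth of the organism (optically clear wells).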

The test system of the next experiment is Streptococcus pneumoniae. The experiment in a line: Antimicrobial activity against Streptococcus pneumoniae by broth microdilution susceptibility assay. It is filed as functional. A digest of the protocol: as §2
In a further experiment the test system is Enterobacter cloacae. Put plainly: Antimicrobial activity against Enterobacter cloacae at 64 ug/ml by broth microdilution susceptibility assay. It is filed as functional, organism-based. A digest of the protocol:
as §2

The subject of another experiment is Neisseria gonorrhoeae. Put plainly: Antimicrobial activity against Neisseria gonorrhoeae by broth microdilution susceptibility assay. It is filed as functional. The essentials:
as §2

In experiment [1] the test system is Cryptococcus neoformans. Put plainly: Antimicrobial activity against Cryptococcus neoformans at 64 ug/ml by broth microdilution susceptibility assay. Type of experiment: functional, organism-based. A digest of the protocol:
as §1

Experiment [2] relates to Enterococcus faecalis. Put plainly: Antimicrobial activity against Enterococcus faecalis at 64 ug/ml by broth microdilution susceptibility assay. Type of experiment: functional, organism-based. The essentials: as §2
Experiment [3] concerns Micrococcus luteus. The experiment in a line: Antimicrobial activity against Micrococcus luteus at 64 ug/ml by broth microdilution susceptibility assay. It is filed as functional, organism-based. A digest of the protocol:
as §2

The subject of the next experiment is Escherichia coli. Put plainly: Antimicrobial activity against Escherichia coli at 64 ug/ml by broth microdilution susceptibility assay. Type of experiment: functional, organism-based. A digest of the protocol: as §2
In experiment [4] the test system is Cryptococcus neoformans. The experiment in a line: Antimicrobial activity against Cryptococcus neoformans by broth microdilution susceptibility assay. Type of experiment: functional. The essentials:
as §1

In experiment [5] the test system is Enterococcus faecalis. The experiment in a line: Antimicrobial activity against Enterococcus faecalis by broth microdilution susceptibility assay. It is filed as functional. The essentials:
as §2

Experiment [6] has as its system Micrococcus luteus. Put plainly: Antimicrobial activity against Micrococcus luteus by broth microdilution susceptibility assay. Type of experiment: functional. A digest of the protocol:
as §2

Experiment [7] has as its system Stenotrophomonas maltophilia. Put plainly: Antimicrobial activity against Stenotrophomonas maltophilia at 64 ug/ml by broth microdilution susceptibility assay. It is filed as functional, organism-based. The essentials:
as §2

≈ marks a conversion by molar mass, not a printed value. Calls of active or inactive are those of the source. The calls are words filed in the database; no cut-off is given here.

As for `COC1=Cc2ccnc3ccnc(c23)C1(OC)OC`, the EC50 with P388 is 59 µg/mL (≈ 228 µM).

On to `COc1cc2ccnc3c2c(c1OC)NC=C3` [AAPTAMINE], for which the EC50 with NCI-H460 was 3.2 µg/mL (≈ 14 µM); with KM-20L2, 3.6 µg/mL (≈ 15.8 µM); in the experiment on SK-MEL-5 it was 4.3 µg/mL (≈ 18.8 µM); in the experiment with P388, 3.6 µg/mL (≈ 15.8 µM); in the experiment with OVCAR-3, 4.9 µg/mL (≈ 21.5 µM); in the experiment on SF-295, 4.1 µg/mL (≈ 18 µM). Besides, the EC50 in the experiment on A498 worked out at 3.2 µg/mL (≈ 14 µM).

On to `COC1=Cc2ccnc3ccnc(c23)C1=O` [DEMETHYLOXY-AAPTAMINE], for which the EC50 with NCI-H460 came out at 2.3 µg/mL (≈ 10.8 µM); in the experiment with KM-20L2, 2.1 µg/mL (≈ 9.9 µM); in the experiment on SK-MEL-5 it was 1 µg/mL (≈ 4.71 µM); in the experiment on P388 it was 0.31 µg/mL (≈ 1.46 µM); in the experiment on OVCAR-3, 0.39 µg/mL (≈ 1.84 µM); in the experiment on SF-295, 2.8 µg/mL (≈ 13.2 µM). In the experiment on A498, the EC50 is 4.2 µg/mL (≈ 19.8 µM).

Turning to `COc1cc2ccnc3c2c(c1OP(=O)([O-])[O-])N(C)C=C3.[Na+].[Na+]` [HYSTATIN 1], the EC50 is over 10 µg/mL with NCI-H460, over 10 µg/mL in the experiment with KM-20L2 and 3 µg/mL in the experiment on P388. In addition, the outcome in the experiment on Candida albicans, in the experiment with Enterobacter cloacae, with Cryptococcus neoformans [1], with Enterococcus faecalis [2], with Micrococcus luteus [3] and in the experiment on Escherichia coli was inactive. Further, the MIC – broadly, the lowest concentration that inhibits growth of the organism – was 64 µg/mL in the experiment on Staphylococcus aureus, 16 µg/mL against Streptococcus pneumoniae and under 0.5 µg/mL in the experiment on Neisseria gonorrhoeae.

Consider `COc1cc2ccnc3c2c(c1O)N(C)C=C3` [ISOAAPTAMINE], for which the EC50 in the experiment on NCI-H460 is 2.4 µg/mL (≈ 10.5 µM); in the experiment with KM-20L2, 2.3 µg/mL (≈ 10.1 µM); with SK-MEL-5 it was 1.6 µg/mL (≈ 7.01 µM); with P388, 0.28 µg/mL (≈ 1.23 µM); in the experiment with OVCAR-3, 1.2 µg/mL (≈ 5.26 µM); in the experiment with SF-295, 2.6 µg/mL (≈ 11.4 µM). Further, the EC50 in the experiment on A498 was found to be 2.2 µg/mL (≈ 9.64 µM). Moreover, the MIC was 64 µg/mL (≈ 280 µM) in the experiment with Cryptococcus neoformans [4]; 16 µg/mL (≈ 70.1 µM) with Staphylococcus aureus; 8 µg/mL (≈ 35 µM) against Streptococcus pneumoniae; 32 µg/mL (≈ 140 µM) with Enterococcus faecalis [5]; 32 µg/mL (≈ 140 µM) against Micrococcus luteus [6]; under 0.5 µg/mL in the experiment with Neisseria gonorrhoeae. The outcome (in the experiment on Candida albicans; with Enterobacter cloacae; in [7]; in the experiment with Escherichia coli) was inactive.
